Results: paper PMC8197731 (The journal of pain, 2021)
“Also recorded” adds a separate entry of the source.

What was measured:
WT and PAR3^−/− mice [1] = format: in vivo, mouse
WT and PAR3^−/− mice [2] = assay: Facial grimacing; format: in vivo, mouse; settings: for facial grimacing, WT and PAR3^−/− / facial grimacing, PAR3^−/− and WT: male
WT and PAR3^−/− mice [3] = format: in vivo, mouse; remark: listed apart in the source
How it was run: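 Eight-week-old male mice were primed by intraplantar injection and allowed to recover completely (14 d), then given 100 ng PGE2 into the same hind paw. Facial expressions were video-recorded with mice placed individually in 9×5×5 cm cubicles, using an adapted mouse grimace scale protocol. Scores were averaged per time point for each cohort, with 4 mice per genotype.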

WT and PAR3^−/− mice [4] = assay: Mechanical paw withdrawal threshold; format: in vivo, mouse
[5] = system: lamina IIo neurons in lumbar segments of mouse spinal cord
mouse lung fibroblasts = settings: ref [35]; cited from earlier work
[6] = system: human A-498 carcinoma cells; settings: ref [35]; cited from earlier work
[7] = system: human smooth muscle cells; settings: ref [6]; cited from earlier work
rat astrocytes = settings: ref [60]; cited from earlier work
WT and PAR3^−/− mice [8] = assay: Thermal sensitivity; format: in vivo, mouse; settings: C660, Hargreaves
[9] = system: HEK293 cells not induced to express PAR3; assay: RTCA; format: cell-based; settings: varying concentrations of C660; Cell Index
How it was run: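 Uninduced HEK293 Flp-In T-Rex cells were plated on poly-L-lysine E-plates in DMEM/F12 with 5% FBS, run alongside tetracycline-induced cells. Compound was added in quadruplicate at varying final concentrations once impedance stabilized (~6 h). Cell Index, calculated as (Zi−Z0)/15 Ω, was recorded every minute for 4 h, and peak changes after addition were taken.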

[10] = Solubility of the synthesized ligands; format: physicochemical; settings: aqueous buffers (as printed for C751)
human PAR3 [11] = molecular target: T1, human PAR3 (Homo sapiens, UniProt O00254); assay: RTCA; format: cell-based
T1 sequence (O00254 22-374): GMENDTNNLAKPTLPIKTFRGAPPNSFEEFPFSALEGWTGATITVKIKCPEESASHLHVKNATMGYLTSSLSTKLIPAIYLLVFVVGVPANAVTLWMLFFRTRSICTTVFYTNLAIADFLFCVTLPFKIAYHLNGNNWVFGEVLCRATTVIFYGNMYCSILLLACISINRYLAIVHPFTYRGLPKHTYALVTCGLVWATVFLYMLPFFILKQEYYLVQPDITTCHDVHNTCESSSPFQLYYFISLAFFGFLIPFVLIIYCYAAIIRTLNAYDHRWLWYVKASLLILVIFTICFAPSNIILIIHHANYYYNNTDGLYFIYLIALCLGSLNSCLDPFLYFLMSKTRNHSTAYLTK
How it was run: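 HEK293 Flp-In T-Rex cells stably carrying human PAR3 were induced with tetracycline (0.3 or 1 μg/mL, 48 h), then plated on poly-L-lysine E-plates in DMEM/F12 with 5% FBS. At Cell Index stabilization (~6 h), compound was added in quadruplicate at varying final concentrations. CI was read every minute for 4 h. Peak CI changes were normalized to percent of the plate's peak response, and EC50 was fitted across multiple plates.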

human PAR3 [12] = molecular target: T1, human PAR3; settings: COS-7 cells transfected with human PAR3; ref [30]; cited from earlier work
Murine PAR3 = settings: COS-7 cells transfected with murine PAR3; ref [47]; cited from earlier work
[13] = primed with 2AT 30 pmol, i.pl, PGE2 100 ng after 14 d, n = 4/group
[14] = 2AT 30 pmol, hind paw, n = 4/group
[15] = primed with IL-6 0.1 ng, i.pl, PGE2 100 ng after 14 d, n = 4/group
[16] = TFFLLR-NH2 100 μg, i.pl, male, n = 4/group
[17] = C660 30 pmol intraplantar, WT male mice, n = 4/group
[18] = thrombin 10 units, i.pl, male, n = 4/group
[19] = thrombin 10 units, i.pl, male, n = 4/group, listed as thrombin

Molecule: 2-aminothiazo-4-yl-LIGRL-NH2 [Compound 2AT, reference compound]
- duration of mechanical hyperalgesia after PGE2 (priming), WT (WT and PAR3^−/− mice [1]; primed with 2AT 30 pmol, i.pl, PGE2 100 ng after 14 d, WT): up to 24 hours
- mechanical hyperalgesia after PGE2 (priming), WT and PAR3^−/− (WT and PAR3^−/− mice [1]; [13]): profound deficit in priming in the PAR3^−/− mice; also recorded: robust in the WT group only; also recorded: loss of hyperalgesic priming
- priming effect size (von Frey), WT vs PAR3^−/− (WT and PAR3^−/− mice [1]; primed with 2AT 30 pmol, i.pl, PGE2 100 ng after 14 d, unpaired t-test): significant genotype difference between WT and PAR3^−/− groups
- facial grimacing, WT and PAR3^−/− (WT and PAR3^−/− mice [2]; [14]): significantly increased (A) mechanical hypersensitivity (B) and facial grimacing
- duration of facial grimacing, WT and PAR3^−/− (WT and PAR3^−/− mice [2]; [14]): up to 5 hours
- facial grimacing after PGE2 (priming), WT and PAR3^−/− (WT and PAR3^−/− mice [3]; [13]): increased in both groups
- mechanical hypersensitivity, WT and PAR3^−/− (WT and PAR3^−/− mice [4]; 2AT 30 pmol, hind paw, male, n = 4/group): significantly increased (A) mechanical hypersensitivity; also recorded: did not show any differences in acute responses in PAR3^−/− mice
- duration of mechanical hypersensitivity, WT and PAR3^−/− (WT and PAR3^−/− mice [4]; [14]): up to 5 hours

Molecule: NC1=N[C@H](O)[C@H]2[C@H]3O[C@]4(O)O[C@@H]([C@@H](O)[C@@]2(N1)[C@@H]4O)[C@]3(O)CO [Tetrodotoxin (TTX), Tetrodotoxin, reference compound]
- effect of TTX on C660-induced increase of synaptic event frequency [5]: did not influence the effect of C660 on the increased frequency of synaptic events

Molecule: AYPGKF-NH2 [reference compound]
- facial grimacing, PAR3^−/−, 1 hr (WT and PAR3^−/− mice [2]; AYPGKF-NH2 100 μg, i.pl, PAR3^−/−, 1 hr post-injection, n = 4/group): transiently increased
- facial grimacing, WT and PAR3^−/− (WT and PAR3^−/− mice [2]; AYPGKF-NH2 100 μg, i.pl, n = 4/group): did not significantly change withdrawal thresholds and grimacing in WT while a transient effect was seen in PAR3^−/− mice
- paw withdrawal threshold, WT and PAR3^−/− (WT and PAR3^−/− mice [4]; AYPGKF-NH2 100 μg, hind paw, male, n = 4/group): did not significantly change withdrawal thresholds and grimacing in WT while a transient effect was seen in PAR3^−/− mice; also recorded: did not change significantly in both WT and PAR3^−/− mice groups

Molecule: IL-6: inflammatory cytokine interleukin 6
- hyperalgesic priming (paw withdrawal), PAR3^−/− vs WT (WT and PAR3^−/− mice [1]; [15]): not significantly affected by PGE2 treatment in comparison to WT mice; also recorded: hyperalgesic priming was diminished as measured by mechanical hypersensitivity and grimacing in PAR3^−/− mice; also recorded: loss of hyperalgesic priming
- hyperalgesic priming (facial grimacing), PAR3^−/− vs WT (WT and PAR3^−/− mice [3]; [15]): not significantly affected by PGE2 treatment in comparison to WT mice; also recorded: hyperalgesic priming was diminished as measured by mechanical hypersensitivity and grimacing in PAR3^−/− mice

Molecule: TFFLLR-NH2 [reference compound]
- duration of facial grimacing, PAR3^−/− (WT and PAR3^−/− mice [2]; TFFLLR-NH2 100 μg, i.pl, PAR3^−/−): up to 5 hours
- facial grimacing, PAR3^−/− and WT (WT and PAR3^−/− mice [2]; TFFLLR-NH2 100 μg, i.pl, n = 4/group): induced prolonged facial grimacing in PAR3^−/− but not WT mice
- mechanical hypersensitivity, PAR3^−/− vs WT (WT and PAR3^−/− mice [4]; [16]): significantly more robust and prolonged in PAR3^−/− mice; also recorded: more marked in the latter group. Cumulatively, the genotypic differences throughout 48 hours post-injection were significant
- mechanical withdrawal threshold, WT and PAR3^−/− (WT and PAR3^−/− mice [4]; [16]): induced mechanical hypersensitivity in both WT and PAR3^−/−; also recorded: significantly reduced mechanical withdrawal thresholds in WT and PAR3^−/− mice

Molecule: TFRGAP
- ERK activation, mouse lung fibroblasts (mouse lung fibroblasts): induced extracellular regulated kinase (ERK) activation via PAR1 rather than PAR3
- ERK activation, A-498 cells [6]: induced extracellular regulated kinase (ERK) activation via PAR1 rather than PAR3
- Ca2+ response in human smooth muscle cells [7]: elicited a Ca^2+ response in rat astrocytes [60] and human smooth muscle cells
- Ca2+ response in rat astrocytes (rat astrocytes): elicited a Ca^2+ response in rat astrocytes

Molecule: TFRGAPPNSFEEF-pego3-Hdc [Compound C660]
- heat sensitivity (WT and PAR3^−/− mice [8]): did not note any changes in heat sensitivity in either strain of mice
- hyperalgesic priming (paw withdrawal), PAR3^−/− (WT and PAR3^−/− mice [1]; primed with C660 30 pmol, PGE2 100 ng i.pl after 14 days, PAR3^−/−, n = 4/group): partially attenuated in PAR3^−/− cohort; also recorded: greatly reduced
- hyperalgesic priming (paw withdrawal), WT (WT and PAR3^−/− mice [1]; primed with C660 30 pmol, PGE2 100 ng i.pl after 14 days, WT, n = 4/group): caused hyperalgesic priming in WT mice
- facial grimacing overall effect size, WT vs PAR3^−/− (WT and PAR3^−/− mice [2]; C660 30 pmol intraplantar, 24 hr period, n = 4/group): did not differ significantly between groups
- facial grimacing, PAR3^−/− (WT and PAR3^−/− mice [2]; C660 30 pmol intraplantar, PAR3^−/− mice): facial grimacing in WT but not PAR3^−/− mice; also recorded: little acute effect
- facial grimacing, WT (WT and PAR3^−/− mice [2]; [17]): transient increase in facial grimacing was observed with the WT cohort at the 1 hr time point; also recorded: noted in WT mice, although changes were transient
- mEPSC amplitude [5]: no change in amplitude
- mEPSC frequency [5]: increased the frequency of mEPSCs
- RTCA response, cells not induced to express PAR3 [9]: did not show a response; also recorded: absent when PAR3 is not expressed
- affective (grimace) response to PGE2 after priming, WT vs PAR3^−/− (WT and PAR3^−/− mice [3]; primed with C660 30 pmol, PGE2 100 ng i.pl after 14 days): robust affective response in WT but not PAR3^−/− mice
- paw withdrawal threshold, PAR3^−/− (WT and PAR3^−/− mice [4]; C660 30 pmol intraplantar, PAR3^−/− male mice, n = 4/group): induces mechanical hypersensitivity and facial grimacing in WT but not PAR3^−/− mice; also recorded: significantly reduced paw withdrawal thresholds in the WT but not PAR3^−/− group; also recorded: little acute effect; also recorded: absent in PAR3 deficient mice
- duration of mechanical hypersensitivity, WT (WT and PAR3^−/− mice [4]; [17]): up to 24 hrs
- paw withdrawal threshold, WT (WT and PAR3^−/− mice [4]; [17]): induced mechanical hypersensitivity; also recorded: significantly reduced paw withdrawal thresholds; also recorded: prolonged mechanical hypersensitivity

Molecule: TFRGAPPNSFEEF-pego3-KLIPAIYLLVFVVGV-amide [Compound C751]
- solubility [10]: low solubility

Molecule: TFRGAPPNSFEEF-pego3-KRRPAIYLLVFVVGV-amide [Compound C752]
- solubility [10]: improved
- activity in RTCA (human PAR3 [11]): not active

Molecule: Thrombin
- duration of facial grimacing, PAR3^−/− (WT and PAR3^−/− mice [2]; thrombin 10 units, i.pl, PAR3^−/−): up to 5 hours
- facial grimacing, PAR3^−/− and WT (WT and PAR3^−/− mice [2]; thrombin 10 units, i.pl, n = 4/group): significantly increased facial grimacing in PAR3^−/− but not WT mice
- phosphoinositide signaling, human PAR3 (human PAR3 [12]): able to trigger robust phosphoinositide signaling
- signaling, murine PAR3 (Murine PAR3): unable to signal on its own in response to thrombin
- mechanical hypersensitivity, PAR3^−/− vs WT (WT and PAR3^−/− mice [4]; [18]): significantly greater in PAR3^−/− mice at 1, 3, and 5 hours post-injection
- mechanical hypersensitivity, WT and PAR3^−/− (WT and PAR3^−/− mice [4]; [18]): induced lasting mechanical hypersensitivity in both WT and PAR3^−/− mice
- mechanical hypersensitivity, PAR3^−/− vs WT (WT and PAR3^−/− mice [4]; [19]): significantly more robust and prolonged in PAR3^−/− mice
- mechanical hypersensitivity, WT and PAR3^−/− (WT and PAR3^−/− mice [4]; [19]): induced mechanical hypersensitivity in both WT and PAR3^−/−

Molecule: carrageenan
- acute response and hyperalgesic priming, female (WT and PAR3^−/− mice [1]; carrageenan, 8-week old female mice (Supplementary Fig. S6A–D)): loss of hyperalgesic priming occurred in both male and female mice
- hyperalgesic priming, PAR3^−/− vs WT, male (WT and PAR3^−/− mice [1]; primed with carrageenan, male mice (Supplementary Fig. S5C–D)): hyperalgesic priming was again reduced in the PAR3^−/− mice; also recorded: loss of hyperalgesic priming
- acute response, WT vs PAR3^−/− (WT and PAR3^−/− mice [4]; carrageenan, male mice (Supplementary Fig. S5A–B)): male WT and PAR3^−/− mice responded similarly to the inflammagen acutely
